In ChEMBL document CHEMBL2010734, “A thiopyranchromenone and other chromone derivatives from an Endolichenic fungus, Preussia africana” (J Nat Prod, 2012):
The source made the active and inactive calls. The rule behind the calls is not given here.

Experiments:
Format in all cases: functional, cell-based
HCT-116 [1] = assay: Cytotoxicity against human HCT116 cells at 20 ug/ml after 48 hrs by MTS assay
Summary of the method: (§1)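 Cells seeded at (2−5) × 10^3 per well depending on growth rate, attached overnight, then medium replaced with medium containing test compound (serial dilutions from 100 mM DMSO stock) or 0.1% DMSO vehicle; cisplatin as positive control. Incubated 48 h at 37 °C, humidified 5% CO2. MTS added, 90 min at 37 °C in the dark, proliferation read. Triplicate.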

HeLa [2] = assay: Cytotoxicity against human HeLa cells at 20 ug/ml after 48 hrs by MTS assay; summary of the method: as §1
A549 [3] = assay: Cytotoxicity against human A549 cells at 20 ug/ml after 48 hrs by MTS assay; summary of the method: as §1
MCF7 [4] = assay: Cytotoxicity against human MCF7 cells at 20 ug/ml after 48 hrs by MTS assay; summary of the method: as §1
HeLa [5] = assay: Cytotoxicity against human HeLa cells after 48 hrs by MTS assay
Summary of the method: (§2)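 MTS assay in triplicate. Cells seeded at (2−5) × 10³ per well, with the number set by growth rate, and allowed to attach overnight. Medium then replaced with medium containing 0.1% DMSO or serial dilutions of compounds made from 100 mM DMSO stocks. Cisplatin served as positive control. Incubation 48 h at 37 °C in humidified 5% CO2. MTS added, then 90 min at 37 °C in the dark. IC50 derived.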

HCT-116 [6] = assay: Cytotoxicity against human HCT116 cells after 48 hrs by MTS assay; settings: HCT-116, 48 h; summary of the method: as §2
A549 [7] = assay: Cytotoxicity against human A549 cells after 48 hrs by MTS assay; settings: A549, 48 h; summary of the method: as §2
MCF7 [8] = assay: Cytotoxicity against human MCF7 cells after 48 hrs by MTS assay; settings: MCF7, 48 h; summary of the method: as §1

SMILES | Activity (HCT-116 [1]) | Activity (HeLa [2]) | Activity (A549 [3]) | Activity (MCF7 [4]) | IC50 (HeLa [5]) | IC50 (HCT-116 [6]) | IC50 (A549 [7]) | IC50 (MCF7 [8])
COC(=O)[C@]1(O)[C@H](O)[C@H](C)[C@H]2Oc3cccc(O)c3C(=O)[C@H]21 | inactive | inactive | inactive | inactive |  |  |  | 
COC(=O)[C@H]1c2c(oc3cccc(O)c3c2=O)C[C@](C)(O)[C@H]1O | inactive | inactive | inactive | inactive |  |  |  | 
COC(=O)[C@@]1(O)c2c(oc3cccc(O)c3c2=O)S[C@@H](C)[C@H]1O [PREUSSOCHROMONE A] |  |  |  |  | 25.5 µM | 25.9 µM | 8.34 µM | 
COC(=O)[C@]1(O)C(=O)[C@H](C)[C@H]2Oc3cccc(O)c3C(=O)[C@@H]21 | inactive | inactive | inactive | inactive |  |  |  | 
COC(=O)[C@]1(O)[C@@H](O)[C@H](C)[C@H]2Oc3cccc(O)c3C(=O)[C@@H]21 | inactive | inactive | inactive | inactive |  |  |  | 
COC1=CC(=O)c2c(O)cc(OC)c3c2[C@]1(O)COC3=O [PREUSSOCHROMONE C] |  |  |  |  | 30 µM | 15.1 µM | 5.75 µM | 41.2 µM
